Data on three molecules can be found in ChEMBL document CHEMBL3739269, “Suppression of store overload-induced calcium release by hydroxylated metabolites of carvedilol” (Bioorg Med Chem Lett, 2016).

Conditions in all cases: Homo sapiens
In assay [1] the test system is HEK293. The experiment in a line: Inhibition of RyR2 R4496C mutant in HEK293 cells assessed as inhibition of store overload-induced calcium release at 10 uM by fura-2 AM dye based fluorescence assay. The assay is classed as cell-based. The essentials: (§1)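 HEK293 cells expressing RyR2 R4496C, loaded with fura-2 AM, were followed by single-cell Ca²⁺ imaging. Cells were perfused continuously with rising drug levels (0, 3, 10, 30 µM) without pre-incubation. Read-out was the percentage of cells showing spontaneous Ca²⁺ oscillations at each concentration.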

In assay [2] the test system is HEK293. The assay can be described thus: Inhibition of RyR2 R4496C mutant in HEK293 cells assessed as inhibition of store overload-induced calcium release at 30 uM by fura-2 AM dye based fluorescence assay. It is filed as cell-based. The procedure, abridged:
as §1

A short description of assay [3]: Inhibition of RyR2 R4496C mutant-mediated store overload-induced calcium release in HEK293 cells assessed as reduction in amplitude of spontaneous calcium oscillations by fura-2 AM dye based fluorescence assay. The assay is classed as cell-based. The procedure, abridged: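 Single-cell fura-2 ratio traces were recorded in R4496C RyR2-expressing HEK293 cells. Cells were perfused continuously with increasing concentrations (0, 3, 10, 30 µM) without pre-incubation. The amplitude of spontaneous Ca²⁺ oscillations was compared before and after each addition.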

Assay [4] concerns HEK293. The experiment in a line: Inhibition of RyR2 R4496C mutant in HEK293 cells assessed as reduction of caffeine-induced calcium release at 30 uM by fura-2 AM dye based fluorescence assay. It is filed as cell-based. The essentials: (§2)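 Fura-2 ratio imaging of single HEK293 cells expressing mutant RyR2 (R4496C), perfused with compound up to 30 µM without pre-incubation. Cytosolic Ca²⁺ level was monitored, and caffeine, a RyR2 agonist, was then added to trigger Ca²⁺ release. Amplitude of the caffeine-induced release was read from the traces.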

Assay [5] deals with HEK293. The experiment in a line: Induction of cytosolic calcium level in HEK293 cells expressing RyR2 R4496C mutant at 30 uM by fura-2 AM dye based fluorescence assay. It is filed as functional, cell-based. The procedure, abridged:
as §2

The structures appear in SMILES notation. Activity calls are given as the source filed them. The rule behind the calls is not given here.

As usually defined, the inhibition is how much of the control response was suppressed. As a reminder, the IC50 is the point on the concentration scale where inhibition reaches its midpoint. Turning to `COc1ccccc1OCCNCC(O)COc1c(O)ccc2[nH]c3ccccc3c12` (stereo not given), the inhibition in assay [1] came to 70%. Besides, the inhibition result in assay [2] and in assay [4] was “Active” in each case. For the same molecule, the IC50 in assay [3] worked out at 9.4 µM. Moreover, in assay [5], the result was Active.
For the molecule `COc1cc(O)ccc1OCCNCC(O)COc1cccc2[nH]c3ccccc3c12` (stereo not given), the inhibition in assay [1] was found to be 10%. Moreover, the inhibition result in assay [2] is “Active”. The IC50 in assay [3] is 10.4 µM. Also, in assay [4], the inhibition entry is “inactive”. For the same molecule, the outcome in assay [5] was inactive.
In the case of `COc1ccc(O)cc1OCCNCC(O)COc1cccc2[nH]c3ccccc3c12` (stereo not given), the values for the inhibition in assay [1] and in assay [2] were 10% and 80%, respectively. Besides, the IC50 in assay [3] was 19.4 µM. The inhibition result in assay [4] is “inactive”. For the same molecule, in assay [5], the result was inactive.
